Holding throughout (assay type): functional
Assay [1] relates to Rattus norvegicus. Briefly: Hypolipidemic activity in 14 days high cholesterol diet fed Wistar albino rat hyperlipidemic model assessed as decrease in serum low density lipoprotein cholesterol level at 20 mg/kg, po administered on day 8 to 14. Set-up: scale not given: the % may be the effect or the level left. In outline:
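HCD model in male Wistar rats (160–180 g) on chow plus 2% cholesterol and 1% cholic acid for 14 days. Oral dosing was 20 mg/kg in 0.5% carboxymethylcellulose from day 8 to 14, with groups of six. Rats were fasted 12 h on day 14, and tail blood was taken under mild ether anesthesia. Serum was separated by centrifugation at 3000 rpm for 10 min for lipoprotein cholesterol measurement.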

Assay [2] relates to Rattus norvegicus. The assay can be described thus: Hypolipidemic activity in 14 days high cholesterol diet fed Wistar albino rat hyperlipidemic model assessed as decrease in serum triglyceride level at 20 mg/kg, po administered on day 8 to 14. Set-up: scale not given: the % may be the effect or the level left. In outline: (§1)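 Male Wistar rats (160–180 g), acclimatized one week, fed chow with 2% cholesterol and 1% cholic acid for 14 days. Oral dosing was 20 mg/kg in 0.5% CMC on days 8–14, with six rats per group. On day 14, after a 12 h fast, tail blood was drawn under ether. Serum was analysed by kit spectrophotometry. Results are % change versus vehicle-treated hyperlipidemic controls.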

Assay [3] has as its system Rattus norvegicus. Briefly: Hypolipidemic activity in 14 days high cholesterol diet fed Wistar albino rat hyperlipidemic model assessed as increase in serum high density lipoprotein cholesterol level at 20 mg/kg, po administered on day 8 to 14. A digest of the protocol: as §1
The subject of assay [4] is Rattus norvegicus. Briefly: Hypolipidemic activity in 14 days high cholesterol diet fed Wistar albino rat hyperlipidemic model assessed as decrease in serum total cholesterol level at 20 mg/kg, po administered on day 8 to 14. On the set-up: scale not given: the % may be the effect or the level left. In outline: as §1
Assay [5] has as its system Rattus norvegicus. The assay can be described thus: Ratio of serum LDL cholesterol to serum HDL cholesterol in 14 days high cholesterol diet fed Wistar albino rat at 20 mg/kg, po administered on day 8 to 14.
The species entered for assay [6] is Homo sapiens. Briefly: Increase of plasma HDL cholesterol level in human.
Assay [7] is filed under the species Homo sapiens. The assay can be described thus: Reduction of plasma triglyceride level in human. On the set-up: scale not given: the % may be the effect or the level left.

SMILES strings stand for the structures.

Data on 14 compounds can be found in ChEMBL document CHEMBL1158379, “Design, synthesis and hypolipidemic activity of novel 2-(m-tolyloxy) isobutyric acid derivatives” (2009).

Consider `CCNC(=S)NNC(=O)C(C)(C)Oc1cccc(C)c1`, for which the Activity in the assay with Rattus norvegicus [1] is recorded as -1.16%; in the assay with Rattus norvegicus [2], 5.44%; with Rattus norvegicus [3], 5.85%; with Rattus norvegicus [4] it was -0.59%. In the assay with Rattus norvegicus [5], the Ratio was determined as 6.08.
The corresponding values for `Cc1cccc(OC(C)(C)C(=O)N/N=C/c2ccccc2Cl)c1` are 2.6%, -1.32%, 14.6%, 0% and 6.
Take `COc1ccc(NC(=O)C(C)(C)Oc2cccc(C)c2)cc1`: the Activity in the assay on Rattus norvegicus [1] amounted to 28.67%; in the assay on Rattus norvegicus [2], 25.79%; with Rattus norvegicus [3] it was 15.28%; in the assay on Rattus norvegicus [4], 23.24%. For the same compound, the Ratio in the assay on Rattus norvegicus [5] is 3.93.
As to `Cc1cccc(OC(C)(C)C(=O)O)c1`, the Activity is listed as 19.56% with Rattus norvegicus [1], 17.98% with Rattus norvegicus [2], 10.68% with Rattus norvegicus [3] and 15.89% with Rattus norvegicus [4]. In the assay on Rattus norvegicus [5], the Ratio was 4.62.
For `Cc1cccc(OC(C)(C)C(=O)N/N=C/c2ccccc2)c1`, the Activity in the assay on Rattus norvegicus [1] was found to be 8.02%; in the assay with Rattus norvegicus [2], 2.54%; in the assay with Rattus norvegicus [3], 18.47%; in the assay on Rattus norvegicus [4], 4.12%. For the same compound, the Ratio in the assay with Rattus norvegicus [5] is 4.94.
The corresponding values for `CCOC(=O)c1ccc(NC(=O)C(C)(C)Oc2cccc(C)c2)cc1` are 5.94%, 0.43%, 15.04%, 2.65% and 5.2.
For `Cc1cccc(OC(C)(C)C(=O)NCCc2ccccc2)c1`, the Activity in the assay with Rattus norvegicus [1] amounted to 21.21%; in the assay with Rattus norvegicus [2], 1.2%; in the assay with Rattus norvegicus [3] it was 22.45%; in the assay on Rattus norvegicus [4] it was 12.95%. In addition, in the assay with Rattus norvegicus [5], the Ratio is recorded as 4.09.
The corresponding values for `Cc1cccc(OC(C)(C)C(=O)N/N=C/c2ccc([N+](=O)[O-])cc2)c1` are 2.3%, -0.84%, 9.12%, 0.29% and 5.71.
Regarding `C=CCNC(=S)NNC(=O)C(C)(C)Oc1cccc(C)c1`, the Activity with Rattus norvegicus [1] is -1%; in the assay with Rattus norvegicus [2] it was -1.61%; in the assay with Rattus norvegicus [3], 6.78%; in the assay with Rattus norvegicus [4], -1.77%. The Ratio with Rattus norvegicus [5] turned out to be 6.02.
As for `COc1ccc(/C=N/NC(=O)C(C)(C)Oc2cccc(C)c2)cc1`, the Activity was -9.39% in the assay on Rattus norvegicus [1], 9.03% with Rattus norvegicus [2] and 15.8% with Rattus norvegicus [3]. Moreover, the Ratio in the assay with Rattus norvegicus [5] worked out at 5.41.
Turning to `CC(C)(Oc1ccc(CCNC(=O)c2ccc(Cl)cc2)cc1)C(=O)O` [BEZAFIBRATE], the figures for the Activity in the assay listed under Homo sapiens [6] and in the assay filed under Homo sapiens [7] were 5% and 30%, respectively.
Take `CCOC(=O)C(C)(C)Oc1ccc(Cl)cc1` [CLOFIBRATE]: the Activity in the assay listed under Homo sapiens [6] came out at 5%; in the assay filed under Homo sapiens [7], 30%.
The corresponding values for `CC(C)OC(=O)C(C)(C)Oc1ccc(C(=O)c2ccc(Cl)cc2)cc1` [FENOFIBRATE] are 5% and 30%.
Turning to `Cc1ccc(C)c(OCCCC(C)(C)C(=O)O)c1` [GEMFIBROZIL], the Activity is 5.35% in the assay on Rattus norvegicus [1], 22.23% in the assay with Rattus norvegicus [2], 25.18% in the assay with Rattus norvegicus [3] and 4.68% with Rattus norvegicus [4]. Moreover, the Ratio in the assay on Rattus norvegicus [5] stood at 4.81.
